What is called viability is a read-out of living cells in per cent, often relative to untreated cells. As usually defined, the inhibition is the relative decrease from the control value, in per cent.

Molecules are shown by their SMILES. Values without a mark were called inactive. Results filed as inconclusive are left out. Activity calls are given as the source filed them.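 The calls were made as follows, unless noted: active = viability increase at or above a cutoff of the median across tested compounds plus 3 SD (cut at about 8.5% in these data, passing the limit was not always enough); inconclusive = some gains above the cutoff, reason not given; inactive = the rest.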

Test [1] in a line: OD615 S. cerevisiae growth inhibition, permissive medium, pilot counter-assay, permissive growth control for S. cerevisiae lifespan shortening project (AID 705;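 active = growth inhibition above 25% in both replicates, a cutoff set 3 SD above the mean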). The following applies: OD615, 24 h, at 10 µM, hits give high values. The procedure, abridged: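 System: S. cerevisiae with engineered DeaD lifespan system. Medium: SC raffinose/galactose permissive medium. Doses: single compound dose of 10 µM, 0.25% DMSO final. Schedule: 24 h exposure, 30 °C. Measured by: OD615 turbidity read. Read-out: growth inhibition.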

Test [2] is described as follows: Restrictive medium S. cerevisiae growth inhibition, OD615, pilot screen of yeast lifespan reduction project, restrictive growth control (AID 706;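 active = growth inhibition above a set limit, 3 SD over mean compound inhibition, in both replicates, cut at about 43% in these data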). The following applies: OD615, 48 h, at 10 µM, hits give high values. The procedure, abridged: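 Assay system – genetically modified Saccharomyces cerevisiae, DeaD replicative lifespan assay strain · Medium – CSMM-D glucose medium · Doses – 10 µM compound, 0.25% DMSO · Times – 4 h pre-incubation, 48 h exposure at 30 °C · Signal – optical density at 615 nm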

Test [3] in a line: viability gain of MRP-1-high H69AR cells under doxorubicin, pilot screen, MRP-1 activator project, CellTiter-Glo, duplicate (AID 807).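 Also: compound pretreatment 18-22 h then 72 h combined with doxorubicin; 0% = doxorubicin alone and 100% = vehicle without doxorubicin.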 Particulars: H69AR viability with doxorubicin, CellTiter-Glo luminescence; at 10 µM; hits give high values. A general note: Cellular ATP, detected with luciferase, serves as a proxy for viable cell number.
The nature of test [4]: growth suppression of beta-catenin knockout HCT116, pilot screen, human colon tumor cells (AID 823;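 active = cell viability at or below a set limit in both duplicate runs, the limit being the all-compound median minus 4 SD, cut at about 23% in these data, passing the limit was not always enough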;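 also: 0% = wells killed by 20 µM Hyamine and 100% = untreated DMSO cell wells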). The following applies: CellTiter-Glo, 60 h, at 10 µM, hits give low values.
The nature of test [5]: growth suppression of PTEN-deleted HCT116, pilot screen, cell-based, HCT116 clonal line, CellTiter-Glo (AID 824;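 active = viability at or below 27.92% in each of two runs, the all-compound median minus 4 SD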;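 also: 0% = 20 µM Hyamine control and 100% = vehicle cell control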). The following applies: 60 h, at 10 µM, hits give low values.
Test [6] is described as follows: inhibitors of the yeast RAM network, pilot screen, dse1pr::URA3 reporter, 5-FOA selection (AID 869;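 active = inhibition over a set limit, the all-compound mean plus 3 SD, in both replicate runs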;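 also: 0% = DMSO wells with no growth and 100% = 10 µM 1-NA-PP1 with full growth; RAM network block rescues cells from 5-FOA so hits raise OD615 growth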). The following applies: S. cerevisiae dse1pr::URA3 5-FOA growth, OD615, 2 d; at 10 µM; hits give high values; strain carries analog-sensitive mutant Cbk1 kinase.
The nature of test [7]: RAM signaling pathway blockade in yeast – S. cerevisiae, Pdr1DBD-CYC8 efflux-inhibited sensitized strain, primary screen (AID 1298;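 active = RAM network inhibition above 8.4% in each of two replicates, 3 SD over the compound average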;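 also: 0% = DMSO untreated cells without growth and 100% = 10 µM 1-NA-PP1 full growth; higher means more yeast growth rescued from 5-FOA killing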). The following applies: S. cerevisiae cbk1-as DSE1-URA3 strain, 5-FOA growth OD615, 2 d; at 50 µM; hits give high values.

As for `O=C(c1ccc(-c2ccccc2)cc1)N1CCCC1`, the values for the growth inhibition in test [1] and in test [2] were 0.63% and -4.7%, respectively. For the same molecule, the viability increase in test [3] is 0.06%. The viability is 94.9% in test [4] and 98.8% in test [5]. Also, the inhibition in test [6] was 0.02%. The RAM network inhibition in test [7] was 10.3%.

Consider `CC1Cc2ccccc2N1C(=O)CSC1=NCCS1` (stereo unspecified), for which the growth inhibition is 7.58% in test [1] and 50.5% (active) in test [2]. Besides, in test [3], the viability increase is -6.91%. In addition, the viability in test [4] was 92.6%; in test [5], 95.2%. In test [6], the inhibition was 2.67%. The RAM network inhibition in test [7] is 6.64%.

With `COc1ccc(CNC(=O)CCCNS(=O)(=O)c2cccc3nonc23)cc1`, the growth inhibition in test [1] is 1.99%; in test [2] it was -22.1%. Further, the viability increase in test [3] is -2.08%. For the same molecule, the viability in test [4] is 92.3%; in test [5] it was 96.7%. Moreover, the inhibition in test [6] was 1.31%. The RAM network inhibition in test [7] was 7.37%.

As to `COc1ccc(C2CC(c3c(Cl)cccc3Cl)n3nc(N)nc3N2)cc1` (stereo unspecified), the growth inhibition is -6.17% in test [1] and 5.1% in test [2]. For the same molecule, in test [3], the viability increase was -1.64%. The viability is 95.3% in test [4] and 88.1% in test [5]. In addition, in test [6], the inhibition was 2.57%. Further, the RAM network inhibition in test [7] was 6.67%.

Regarding `CCSC1=C(C#N)C(c2ccccc2C)CC(=O)N1` (stereo unspecified), the growth inhibition in test [1] was -9.12%; in test [2], -23.4%. Moreover, the viability increase in test [3] is -2.22%. Further, the values for the viability in test [4] and in test [5] were 92.5% and 87.7%, respectively. Moreover, the inhibition in test [6] is 1.98%. Besides, in test [7], the RAM network inhibition was 4.78%.

Consider `Cc1cc(C)cc(N(CC(=O)Nc2c(C)n(C)n(-c3ccccc3)c2=O)S(C)(=O)=O)c1`, for which the growth inhibition is -11.3% in test [1] and -11.2% in test [2]. The viability increase in test [3] is -1.95%. Besides, the values for the viability in test [4] and in test [5] were 96.2% and 93.2%, respectively. For the same molecule, the inhibition in test [6] was 0.71%. Further, in test [7], the RAM network inhibition was 2.45%.

For the molecule `CCCCn1cc(C(C)(C)C)c(C#N)c1NC(C)=O`, the growth inhibition in test [1] is -21.7%; in test [2], -4.88%. The viability increase in test [3] is -1.24%. Further, the viability in test [4] is 97.8%; in test [5] it was 98.8%. For the same molecule, the inhibition in test [6] is 1.43%. In addition, in test [7], the RAM network inhibition was 5.33%.

`COCCNC(=O)CS(=O)Cc1nc(-c2ccccc2C)oc1C` (stereo unspecified): the results for the growth inhibition in test [1] and in test [2] were -8.16% and 5.6%, respectively. Further, the viability increase in test [3] was -0.56%. The viability in test [4] was 100%; in test [5], 98%. Further, the inhibition in test [6] was 0.23%. For the same molecule, the RAM network inhibition in test [7] is 2.05%.

Regarding `CCCc1cc(C(=O)Nc2cccc(C(C)=O)c2)no1`, the growth inhibition in test [1] is -4.86%; in test [2], 1.98%. Moreover, the viability increase in test [3] was 0.44%. The results for the viability in test [4] and in test [5] were 104% and 92.3%, respectively. The inhibition in test [6] is 1.75%. The RAM network inhibition in test [7] is 2.91%.

Turning to `CCC(Oc1ccccc1)C(=O)Nc1cc(C)on1` (stereo unspecified), the growth inhibition in test [1] is -8.55%; in test [2] it was -7.2%. The viability increase in test [3] was -0.57%. The viability was 108% in test [4] and 90.2% in test [5]. Also, the inhibition in test [6] was 0.86%. The RAM network inhibition in test [7] is 0.2%.

For the molecule `C=CCn1c(O)c(C2=c3ccccc3=NC2=O)sc1=Nc1ccc(O)cc1`, the growth inhibition was -4.33% in test [1] and -12% in test [2]. In test [3], the viability increase is -8.74%. Also, the viability was 2.1% (active) in test [4] and 1.53% (active) in test [5]. Besides, the inhibition in test [6] was 1.98%. Further, the RAM network inhibition in test [7] is 2.7%.

`CCOC(=O)c1cnc2c(C)cccc2c1NCc1ccco1`: the values for the growth inhibition in test [1] and in test [2] were -10.5% and -9.38%, respectively. In addition, the viability increase in test [3] was -4.61%. Moreover, the values for the viability in test [4] and in test [5] were 82.5% and 79%, respectively. Moreover, in test [6], the inhibition was 1.28%. For the same molecule, the RAM network inhibition in test [7] is -0.77%.

In the case of `Cc1ccc(-n2c(SCC(=O)NCC3CCCO3)nc3c(c2=O)SCC3)cc1` (stereo unspecified), the growth inhibition in test [1] was -10.7%; in test [2], -16.9%. Further, the viability increase in test [3] was -1.96%. For the same molecule, the viability was 100% in test [4] and 96.7% in test [5]. Besides, the inhibition in test [6] is 3.09%. Moreover, the RAM network inhibition in test [7] is 2.18%.

For `CC(C)(C)n1nc2c(c1NC(=O)Cc1cccs1)CSC2`, the figures for the growth inhibition in test [1] and in test [2] were -8.2% and 12.2%, respectively. In addition, the viability increase in test [3] is -1.56%. The viability in test [4] is 93.8%; in test [5] it was 92.4%. For the same molecule, the inhibition in test [6] was 0.95%. Besides, in test [7], the RAM network inhibition was 0.94%.

On to `Cn1cc(SCC(=O)NCC2CCCO2)c2ccccc21` (stereo unspecified), for which the growth inhibition was -3.53% in test [1] and 2.04% in test [2]. Also, the viability increase in test [3] was -2.67%. Further, the viability was 94.9% in test [4] and 93.2% in test [5]. Moreover, in test [6], the inhibition is 1.21%. Moreover, the RAM network inhibition in test [7] is 0.31%.

In the case of `O=C(Cn1cc(C(=O)c2cccs2)c2ccccc21)NCc1ccc2c(c1)OCO2`, the growth inhibition in test [1] is -5.79%; in test [2] it was -15.1%. In addition, the viability increase in test [3] is -2.32%. The viability is 94.6% in test [4] and 86.4% in test [5]. For the same molecule, the inhibition in test [6] was 1.08%. Also, the RAM network inhibition in test [7] is 2.74%.

For the molecule `CCC(CO)N=CC1=C(O)C(C(=O)c2ccccc2)CCC1=O` (stereo unspecified), the results for the growth inhibition in test [1] and in test [2] were -10.4% and -14.8%, respectively. For the same molecule, the viability increase in test [3] was 1.63%. Further, the viability in test [4] is 96.5%; in test [5], 105%. In addition, the inhibition in test [6] was 0.62%. For the same molecule, the RAM network inhibition in test [7] is 2.38%.

For `O=C(COC(=O)c1cnccn1)c1ccc(Br)cc1`, the growth inhibition in test [1] is -9.27%; in test [2], -14.4%. Besides, the viability increase in test [3] was 0.41%. Moreover, the viability in test [4] is 101%; in test [5], 96.7%. For the same molecule, the inhibition in test [6] is 1.94%. Besides, the RAM network inhibition in test [7] is 2.72%.
